Test results as given in BindingDB's records for doi:10.1021/np990092+ (Peking Union Medical College, 1999).

Molecular target: T1, Polyunsaturated fatty acid 5-lipoxygenase (Rattus norvegicus, UniProt P12527)
T1 sequence (P12527 whole entry): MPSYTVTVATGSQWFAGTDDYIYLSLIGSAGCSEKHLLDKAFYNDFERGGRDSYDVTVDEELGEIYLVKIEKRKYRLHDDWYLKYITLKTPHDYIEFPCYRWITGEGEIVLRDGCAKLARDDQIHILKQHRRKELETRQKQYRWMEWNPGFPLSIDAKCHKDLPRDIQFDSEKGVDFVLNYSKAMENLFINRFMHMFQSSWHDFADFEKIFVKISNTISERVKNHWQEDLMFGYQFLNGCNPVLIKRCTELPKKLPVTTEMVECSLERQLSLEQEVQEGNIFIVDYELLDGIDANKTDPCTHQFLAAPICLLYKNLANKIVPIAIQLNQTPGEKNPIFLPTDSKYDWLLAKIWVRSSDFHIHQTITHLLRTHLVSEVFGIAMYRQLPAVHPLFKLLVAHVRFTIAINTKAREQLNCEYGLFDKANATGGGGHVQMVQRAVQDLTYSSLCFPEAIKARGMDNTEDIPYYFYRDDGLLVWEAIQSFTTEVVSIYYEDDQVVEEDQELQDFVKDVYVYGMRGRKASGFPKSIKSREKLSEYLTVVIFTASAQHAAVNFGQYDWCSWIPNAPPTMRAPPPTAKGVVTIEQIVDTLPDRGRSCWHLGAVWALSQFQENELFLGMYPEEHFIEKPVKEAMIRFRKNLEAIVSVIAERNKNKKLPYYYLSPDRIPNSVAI
Assay: Inhibition of 5-lipoxygenase in Wistar rat peritoneal leukocytes
Outline: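 Leukocytes (~85% PMNs) were elicited in male Wistar rats (200-300 g) with ip 6% oyster glycogen and harvested 16-20 h later. Cells at 2.5 × 10^6/mL in complete HBSS were tested in triplicate, preincubated with the sample (in DMSO, or CHCl3 evaporated) for 10 min at 37 °C, then given A23187 for 10 min. Supernatant LTB4 was measured by RIA (3H-LTB4 tracer, rabbit antiserum, 18 h, 4 °C).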

## C=C1CCCC(C)C(=O)C(=O)[C@@H]2[C@@H]1CC2(C)C (stereo partly specified) [buddledin B]
  IC50: > 200 µM
